Assay results: paper PMC3583859 (RNA Biology, 2012)

Legend:
YchF (YchFE.coli) = target: T1, YchF (YchFE.coli) (Escherichia coli, UniProt P0ABU2); assay: equilibrium titration, intrinsic tryptophan fluorescence; assay type: binding
T1 sequence (P0ABU2 1-363): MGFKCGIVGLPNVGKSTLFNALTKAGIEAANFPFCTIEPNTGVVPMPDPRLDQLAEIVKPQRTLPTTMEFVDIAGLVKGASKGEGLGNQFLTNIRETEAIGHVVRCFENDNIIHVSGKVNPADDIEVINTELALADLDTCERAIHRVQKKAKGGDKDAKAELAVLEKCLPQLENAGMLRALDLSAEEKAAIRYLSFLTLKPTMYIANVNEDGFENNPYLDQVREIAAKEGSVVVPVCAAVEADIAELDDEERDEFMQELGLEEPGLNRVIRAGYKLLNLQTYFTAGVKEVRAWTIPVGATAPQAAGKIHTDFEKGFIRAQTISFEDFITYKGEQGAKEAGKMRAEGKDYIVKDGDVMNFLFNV
Procedure, shortened: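 Purified E. coli YchF in TAKM7 (50 mM Tris-Cl 7.5, 70 mM NH4Cl, 30 mM KCl, 7 mM MgCl2) titrated with nucleotides. Intrinsic fluorescence recorded in a stirred quartz cuvette: excitation 280 nm (2 nm slit), emission 295–400 nm in 1 nm steps (5 nm slits). With triphosphates, scans started immediately without equilibration. Spectra corrected against nucleotide titration into buffer alone.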

[1] = target: 70S ribosome from E. coli, purified (E. coli); assay: co-sedimentation

Nc1nc2c(ncn2[C@@H]2O[C@H](COP(=O)(O)OP(=O)(O)OP(=O)(O)O)[C@@H](O)[C@H]2O)c(=O)[nH]1 [GTP]
Kd (YchF (YchFE.coli)): 206 ± 5 µM

Nc1ncnc2c1ncn2[C@@H]1O[C@H](COP(=O)(O)OP(=O)(O)NP(=O)(O)O)[C@@H](O)[C@H]1O [ADPNP]
Kd (YchF (YchFE.coli)): 9 ± 8 µM

Nc1ncnc2c1ncn2[C@@H]1O[C@H](COP(=O)(O)OP(=O)(O)O)[C@@H](O)[C@H]1O [ADP]
Kd (YchF (YchFE.coli)): 14 ± 5 µM

Nc1nc2c(ncn2[C@@H]2O[C@H](COP(=O)(O)OP(=O)(O)O)[C@@H](O)[C@H]2O)c(=O)[nH]1 [GDP]
Kd (YchF (YchFE.coli)): 151 ± 38 µM

B1: N-terminally His-tagged YchF from Escherichia coli (enzyme)
chain: MGFKCGIVGLPNVGKSTLFNALTKAGIEAANFPFCTIEPNTGVVPMPDPRLDQLAEIVKPQRTLPTTMEFVDIAGLVKGASKGEGLGNQFLTNIRETEAIGHVVRCFENDNIIHVSGKVNPADDIEVINTELALADLDTCERAIHRVQKKAKGGDKDAKAELAVLEKCLPQLENAGMLRALDLSAEEKAAIRYLSFLTLKPTMYIANVNEDGFENNPYLDQVREIAAKEGSVVVPVCAAVEADIAELDDEERDEFMQELGLEEPGLNRVIRAGYKLLNLQTYFTAGVKEVRAWTIPVGATAPQAAGKIHTDFEKGFIRAQTISFEDFITYKGEQGAKEAGKMRAEGKDYIVKDGDVMNFLFNV
Kd [1]: 3.3 µM
stoichiometry N [1]: 0.3 YchF per 70S
